# Screening results deposited in PubChem BioAssay by several laboratories.
# Sampled rows, rich in hits. Any-hit rate of the full collection: about 2.3%.
# TRPC4 act: TRPC4 (mouse) channel activation; Q9QUQ5; HEK293 TRPC4beta/mu-opioid, Fluo4 calcium fluorescence; hits give high values; B-score at 10 µM; 310,000 tested, 0.49% active; AID 2237;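 active = B-score above 5 SD of library B-scores, and initial fluorescence ratio not above library mean plus 5 SD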;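 also: positive B-score marks a calcium rise read as TRPC4 activation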
#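 System: HEK293 cells stably co-expressing mouse TRPC4beta and mu-opioid receptor; Schedule: Fluo4 dye loading 45 min at room temperature, 110 s recording; Detection: Fluo4 fluorescence, kinetic; Evaluation: B-scored integrated calcium fluorescence ratio; Controls: buffer (low) and maximal DAMGO (high).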
# TRPC6 act: activates the mouse TRPC6 cation channel; B-score at 10 µM; 310,000 tested, 0.13% active; HEK293-TRPC6 membrane potential dye fluorescence; hits give high values;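 active = B-score of the integrated fluorescence ratio above library mean plus 3 SD, and starting fluorescence ratio within library mean plus 5 SD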;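 also: higher score means more depolarization so channel activation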
# TRPC4 block: blocks the mouse TRPC4 cation channel. Q9QUQ5. HEK293 TRPC4beta/mu-opioid, DAMGO-evoked Fluo4 calcium flux; hits give low values. B-score at 10 µM. 300,000 tested, 0.39% active. AID 2247;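 active = B-score over 3 SD under the library average, no early fluorescence shift, positive overall ratio signal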
#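 Test system – stable TRPC4beta/mu-opioid receptor HEK293 cells · Probe or stimulus – DAMGO, a submaximal dose followed by a maximal one · Dosing – one concentration per compound · Signal – Fluo4 calcium fluorescence by kinetic imaging, 5 s 1 Hz baseline · Evaluation – per-well B score of integrated baseline-normalized Fluo4 ratio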
# CR mimetic SO: yeast age-related superoxide inhibition as caloric restriction mimetic; S. cerevisiae aged cells, superoxide DHE fluorescence; hits give low values; superoxide response (% of plate mean), % at 10 µM; 330,000 tested, 0.18% active; AID 2690;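 active = superoxide response under a set limit, about three screen SD below normal, cut at about 65% in these data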;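 also: yeast aged for seven days with compound at 30 °C before DHE staining; 100% = average MFI of all compound-treated wells on the plate with controls excluded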
# TRPC6 inhibitor: blocks the mouse TRPC6 cation channel; 310,000 tested, 1.1% active; Q61143; HEK293-TRPC6, membrane potential dye, ACh-evoked depolarization; hits give low values; B-score at 10 µM;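 active = B-score under library mean minus 3 SD, initial fluorescence not abnormally high, positive integrated signal ratio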;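 also: B-score derived from integrated fluorescence ratio over the kinetic read; more negative B-score means stronger inhibition of depolarization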
# TRPC4 potent: allosteric potentiators of mouse TRPC4 channel; Q9QUQ5; HEK293 TRPC4beta/mu-opioid, DAMGO EC20, Fluo-4 Ca2+ flux; hits give high values; B-score at 10 µM; 310,000 tested, 0.42% active; AID 2227;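 active = B-score of calcium response area above 5 SD of library B-scores, with initial fluorescence ratio within 5 SD of library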;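 also: B-score of integrated fluorescence ratio over time as area under calcium response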
# Superoxide pick: yeast aging superoxide inhibition, cherry pick confirmation. AID 434994. shares compounds with CR mimetic SO. superoxide response (% of plate), % at 10 µM. 850 tested, 1% active. S. cerevisiae aging, superoxide DHE fluorescence; hits give low values;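 active = superoxide signal below 65% of the plate average of sample wells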;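 also: cells aged with compound for 7 days at 30 degrees C before staining; 100% equals mean DHE fluorescence of all compound wells on the plate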
# DHE counter: DHE fluorescence interference, counter-screen artifact; AID 435000; shares compounds with CR mimetic SO; fluorescence response, % at 10 µM; 850 tested, under 10 active; S. cerevisiae BY4741, flow cytometry; hits give low values;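 active = fluorescence response below 15%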;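 also: percent of the mean fluorescence averaged over all compound wells on the plate; lower means stronger quenching of DHE signal or ROS scavenging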
# * hit, by the source's call; i = inactive; nt = no result given.
SMILES,TRPC4 act,TRPC6 act,TRPC4 block,CR mimetic SO,TRPC6 inhibitor,TRPC4 potent,Superoxide pick,DHE counter
Fc1ccc(COc2ccc(Br)cc2CNCC2CCCO2)cc1 (stereo not given),i,i,i,95,i,i,nt,nt
CC(=O)c1c(-c2ccccc2)c2cc([N+](=O)[O-])ccc2[nH]c1=O,i,i,i,59*,i,i,111,106
Cn1c(/N=C/c2cccs2)nc2ccccc21,i,i,i,92,i,i,nt,nt
Cc1ccc(C(=O)N2CCN(c3ccc(Cl)cc3)CC2)cc1,i,i,i,107,i,i,106,92
Nc1c(C(=O)c2ccc(Cl)cc2)sc2nsc(SCCN3CCOCC3)c12,i,i,i,95,i,i,nt,nt
CCn1c2ccccc2c2cc(NC(=O)C(C)C)ccc21,i,i,i,90,i,i,107,104
CCOc1ccc(NC(=O)CN2CCN(CC(=O)Nc3ccc(OC)cc3OC)CC2)cc1,i,i,i,62*,i,i,107,106
COc1cccc(/C=N/c2nc3ccccc3[nH]2)c1O,i,i,i,95,i,i,nt,nt
CC(C)Cc1ccc(CN2CCCC(NC(=O)Cn3cnnn3)C2)cc1 (stereo not given),i,i,i,89,i,i,nt,nt
CCOC(=O)c1ccc(NC(=O)CSc2ccc(-c3ccccn3)nn2)cc1,i,i,i,114,i,i,116,91
O=[N+]([O-])c1ccc(C[n+]2cccc3ccccc32)cc1,i,i,i,111,i,i,nt,nt
O=C(/C=C/c1ccc(OC2CSC2)cc1)c1ccc(Cl)cc1,i,i,i,63*,i,i,99,86
CCN(CC)C(=O)CSC1=Nc2ccccc2C2=NC(Cc3c[nH]c4ccccc34)C(=O)N12 (stereo not given),i,i,i,65*,i,i,104,91
O=C(CSc1ccc(-c2ccccn2)nn1)Nc1ccc(F)c(F)c1,i,i,i,99,i,i,137,115
CCOC(=O)N1CCC(N2Cc3cccc(C(=O)NCc4ccc5c(c4)OCO5)c3C2=O)CC1,i,i,i,90,i,i,nt,nt
Nn1c(SCC(=O)Nc2ccc(F)cc2F)nnc1C1CCCCC1,i,i,i,115,i,i,85,101
COc1ccc(C(=O)N2CCN(c3cccc(Cl)c3)CC2)c(OC)c1,i,i,i,104,i,i,108,100
CC(C)c1ccc(NC(=O)CN2CCN(c3ccccn3)CC2)cc1,i,i,i,85,i,i,89,93
CCOC(=O)NC(=O)/C(C#N)=N/Nc1c(F)cccc1F,i,i,i,93,i,i,101,104
COC(=O)CSc1nnc2n1C(C)(C)Cc1ccccc1-2,i,i,i,105,i,i,nt,nt
c1ccc2nc3ccccc3nc2c1,i,i,i,64*,i,i,67,94
Cc1c(C(=O)N2CCN(c3cccc(Cl)c3)CC2)cccc1[N+](=O)[O-],i,i,i,96,i,i,94,98
N#C/C(=N\Nc1c(Cl)cccc1Cl)C(=O)NN,i,i,i,94,i,i,110,119
CC(C)(C)OC(=O)N1CCC(c2c(C(=O)N3CCN(C(=O)c4ccco4)CC3)cnn2-c2ccc(F)cc2)CC1,i,i,i,104,i,i,nt,nt
